Measurements published in ChEMBL document CHEMBL1146487, “New cytotoxic clerodane diterpenoids from the leaves and twigs of Casearia membranacea” (J Nat Prod, 2004).

Legend:
[1] = Cytotoxicity against human Hep3B cells after 48 hrs by SRB assay; type: functional, cell-based, Hep 3B2
Procedure, shortened: (§1)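 Cells seeded in RPMI 1640 with 5% FBS at 37 °C, 5% CO2. A time-zero plate set fixed with TCA at 24 h. Drug added, then 48 h further incubation. Cold-TCA fixation, 0.4% w/v SRB in 1% acetic acid for 10 min, acetic acid washes, dye dissolved in 10 mM Tris base, A515 read. IC50 = concentration giving 50% absorbance reduction versus untreated cells.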

PC-3 = experiment: Cytotoxicity against human PC3 cells after 48 hrs by SRB assay; type: functional, cell-based; settings: PC-3, 48 h; procedure, shortened: as §1

SMILES: C=CC(=C)CC[C@]1(C)[C@H]2C[C@H](OC(=O)C(C)CC)C=C3[C@H](OC(=O)CCC)O[C@H](OC(C)=O)[C@@]32[C@H](OC(C)=O)[C@H](OC(C)=O)[C@@H]1C (stereo not given in full)
- IC50 [1]: 16800 nM
- IC50 (PC-3): 12800 nM

SMILES: C=CC(=C)CC[C@]1(C)[C@H]2C[C@H](OC(=O)C(C)CC)C=C3[C@H](OC(C)=O)O[C@H](OC(C)=O)[C@@]32[C@H](OC(=O)c2cccnc2)C[C@@H]1C (stereo not given in full)
- IC50 [1]: 10800 nM
- IC50 (PC-3): 13000 nM

SMILES: C=CC(=C)CC[C@]1(C)[C@H]2C[C@H](OC(=O)C(C)CC)C=C3[C@H](OC(C)=O)O[C@H](OC(C)=O)[C@@]32[C@H](O)C[C@@H]1C (relative stereo)
- IC50 [1]: 2400 nM
- IC50 (PC-3): 1800 nM

SMILES: C=CC(=C)CC[C@]1(C)[C@H]2C[C@H](OC(=O)C(C)CC)C=C3[C@H](OC(=O)CCC)O[C@H](OC(C)=O)[C@@]32[C@H](O)C[C@@H]1C (relative stereo) [CASEAMEMBRIN A]
- IC50 [1]: 2300 nM
- IC50 (PC-3): 1500 nM

SMILES: C=CC(=C)CC[C@]1(C)[C@H]2C[C@H](OC(=O)C(C)CC)C=C3[C@H](OC)O[C@H](OC(C)=O)[C@@]32[C@H](O)C[C@@H]1C (relative stereo) [CASEAMEMBRIN B]
- IC50 [1]: 18000 nM
- IC50 (PC-3): 22200 nM

SMILES: C=CC(=C)CC[C@]1(C)[C@H]2C[C@H](OC(=O)C(C)CC)C=C3[C@H](OC(=O)CCC)O[C@H](OC(C)=O)[C@@]32[C@H](O)[C@H](O)[C@@H]1C (relative stereo) [CASEAMEMBRIN C]
- IC50 [1]: 800 nM
- IC50 (PC-3): 600 nM

SMILES: C=CC(=C)CC[C@]1(C)[C@H]2C[C@H](OC(=O)C(C)CC)C=C3[C@H](OC(=O)CCC)O[C@H](OC(C)=O)[C@@]32[C@H](O)[C@H](OC(C)=O)[C@@H]1C (relative stereo) [CASEAMEMBRIN D]
- IC50 [1]: 1900 nM
- IC50 (PC-3): 2400 nM

SMILES: C=CC(=C)CC[C@]1(C)[C@H]2C[C@@H](OC(=O)C(C)CC)C=C3[C@H](OC(C)=O)O[C@H](OC(C)=O)[C@@]32[C@H](O)C[C@@H]1C (relative stereo) [CASEAMEMBRIN E]
- IC50 [1]: 2600 nM
- IC50 (PC-3): 2900 nM

SMILES: C=CC(=C)CC[C@]1(C)[C@H]2C[C@H](OC(=O)C(C)CC)C=C(C=O)[C@@]2(C=O)[C@H](O)C[C@@H]1C (relative stereo) [CASEAMEMBRIN F]
- IC50 [1]: 14700 nM
- IC50 (PC-3): 3000 nM

SMILES: CC(=O)O[C@H]1C(=O)[C@@]2(C)[C@H]([C@H](OC(=O)c3ccccc3)[C@]3(O)C[C@H](OC(=O)[C@H](O)[C@@H](NC(=O)c4ccccc4)c4ccccc4)C(C)=C1C3(C)C)[C@]1(OC(C)=O)CO[C@@H]1C[C@@H]2O [PACLITAXEL]
- IC50 [1]: 31 nM
- IC50 (PC-3): 16 nM
